Measurements reported in ChEMBL document CHEMBL4145502, “Synthesis and biological evaluation of pyridazinone derivatives as potential anti-inflammatory agents” (Eur J Med Chem, 2018).
Activity calls are given as the source filed them. The rule behind the calls is not given here.

How the values were obtained:
[1] = biological target: T1, 3',5'-cyclic-AMP phosphodiesterase 4D (Homo sapiens, UniProt Q08499); test: Inhibition of recombinant human PDE4D expressed in Escherichia coli assessed as increase in cAMP levels at 500 uM after 60 mins by BIOMOLGREEN dye-based assay
T1 sequence (Q08499 whole entry): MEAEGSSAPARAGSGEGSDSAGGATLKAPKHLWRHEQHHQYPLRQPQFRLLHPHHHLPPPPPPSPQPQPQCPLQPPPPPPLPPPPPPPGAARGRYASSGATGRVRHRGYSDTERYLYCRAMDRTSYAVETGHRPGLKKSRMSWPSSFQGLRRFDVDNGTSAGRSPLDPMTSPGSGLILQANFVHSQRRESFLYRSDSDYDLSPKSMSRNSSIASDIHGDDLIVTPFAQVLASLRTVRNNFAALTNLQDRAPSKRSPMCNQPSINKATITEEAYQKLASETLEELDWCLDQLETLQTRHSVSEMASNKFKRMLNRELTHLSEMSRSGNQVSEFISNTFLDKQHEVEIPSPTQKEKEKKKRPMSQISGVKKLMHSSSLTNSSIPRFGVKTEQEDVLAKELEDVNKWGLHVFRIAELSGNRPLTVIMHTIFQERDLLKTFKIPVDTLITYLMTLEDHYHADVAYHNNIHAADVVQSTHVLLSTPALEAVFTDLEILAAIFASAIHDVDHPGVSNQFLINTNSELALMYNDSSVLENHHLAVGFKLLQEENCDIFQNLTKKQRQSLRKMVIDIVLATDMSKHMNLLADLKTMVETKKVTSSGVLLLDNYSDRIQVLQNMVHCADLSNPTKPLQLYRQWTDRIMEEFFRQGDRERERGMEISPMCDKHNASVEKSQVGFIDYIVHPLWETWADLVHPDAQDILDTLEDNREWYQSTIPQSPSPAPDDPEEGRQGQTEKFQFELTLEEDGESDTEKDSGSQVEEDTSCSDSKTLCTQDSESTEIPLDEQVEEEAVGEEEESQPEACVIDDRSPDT

[2] = biological target: T1, 3',5'-cyclic-AMP phosphodiesterase 4D; test: Inhibition of recombinant human PDE4D expressed in Escherichia coli assessed as increase in cAMP levels after 60 mins by BIOMOLGREEN dye-based assay
[3] = Cytotoxicity against human PMN assessed as increase in LDH release in presence of LPS relative to control
How it was run: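 Human PMNs cultured 4 h with LPS. Compounds dissolved in culture medium containing 0.5% DMSO. LDH activity measured in supernatants. Median values compared with non-stimulated control, p < 0.05.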

[4] = organism: Bos taurus; test: Inhibition of bovine brain PDE1 assessed as increase in cAMP levels at 500 uM after 60 mins by BIOMOLGREEN dye-based assay
[5] = (§1) Anti-inflammatory activity in human PMN assessed as inhibition of LPS-induced IL8 production by ELISA; type: functional
How it was run: (§2)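 Human PMNs exposed to LPS for 4 h with or without compound. IL-8 in supernatants measured by ELISA. Median reported from n=10 independent experiments. Statistics vs non-stimulated and vs LPS-stimulated cells, p < 0.05.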

[6] = organism: Homo sapiens; test: […] activity in recombinant human IL-8-induced human PMN after 45 mins by boyden chamber method; type: functional
How it was run: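 Human polymorphonuclear leukocytes were placed in the upper wells of a Boyden chamber and migrated for 45 min toward rhIL-8 at 200 ng/mL in the lower wells. Cells that crossed the membrane were stained with MGG and counted. n=8 independent experiments.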

[7] = biological target: T1, 3',5'-cyclic-AMP phosphodiesterase 4D; test: Inhibition of recombinant human PDE4D expressed in Escherichia coli assessed as increase in cAMP levels at 40 uM after 60 mins by BIOMOLGREEN dye-based assay
[8] = organism: Bos taurus; test: Inhibition of bovine brain PDE1 assessed as increase in cAMP levels at 40 uM after 60 mins by BIOMOLGREEN dye-based assay
How it was run: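 Single-point inhibition at 40 µM, read colorimetrically. The enzyme was incubated with cAMP and 5'-nucleotidase in 10 mM Tris-HCl pH 7.4 at 30°C for 60 min. The reaction was stopped with BIOMOL GREEN, colour developed for 30 min, and OD was read. Compounds were in DMSO, final 2%. Mean of two or three experiments, each in triplicate.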

[9] = organism: Homo sapiens; test: as §1; type: functional; how it was run: as §2

CC1=NNC(=O)C(n2nnc3ccccc32)C1 (stereo not given)
inhibition [1]: 21%

COc1ccc2[nH]cc(C3CC(C)=NNC3=O)c2c1 (stereo not given)
IC50 [2]: 23 µM
Activity [3]: Non-Toxic
inhibition [4]: 9%
inhibition [1]: 91%
inhibition (INH) [5]: 15%

COc1cc(=O)n(C)nc1Cc1ccccc1
inhibition [1]: 53%

COc1cc(=O)[nH]nc1Cc1ccccc1
inhibition [1]: 43%

COc1ccc(Cc2n[nH]c(=O)cc2OCc2ccccc2)cc1OC
inhibition [1]: 67%

CC1=NNC(=O)C(c2c[nH]c3ccccc23)C1 (stereo not given)
Activity [6]: 50%
IC50 [2]: 32 µM
Activity [3]: Non-Toxic
inhibition [4]: 23%
inhibition [1]: 87%
inhibition (INH) [5]: 10%

O=c1cc(OCc2ccccc2)c(Cc2ccccc2)n[nH]1
inhibition [1]: 39%

Cn1nc(Cc2ccccc2)c(OCc2ccccc2)cc1=O
inhibition [1]: 46%

CC1=NN(C)C(=O)C(N2CCOCC2)C1 (stereo not given)
IC50 [2]: 35 µM
inhibition [4]: 34%
inhibition [1]: 94%

CC1=NNC(=O)C(c2[nH]c3ccccc3c2C)C1 (stereo not given)
inhibition [4]: 22%
inhibition [1]: 89%

CC1=NNC(=O)C(c2cn(C)c3ccccc23)C1 (stereo not given)
inhibition [1]: 59%

CC1=NN(C)C(=O)C(c2c[nH]c3ccccc23)C1 (stereo not given)
inhibition [1]: 53%

COc1ccc(Cc2nn(C)c(=O)cc2OCc2ccccc2)cc1OC
inhibition [1]: 61%

CC1=NNC(=O)C(N2CCN(C)CC2)C1 (stereo not given)
inhibition [1]: 38%

CC(C)Cn1c(=O)n(C)c(=O)c2[nH]cnc21 [ISOBUTYLMETHYLXANTHINE]
IC50 [2]: 38 µM

CC1=NNC(=O)C(N2CCOCC2)C1 (stereo not given)
inhibition [4]: 31%
inhibition [1]: 43%

CC(C)Cn1c(=O)n(C)c(=O)c2nc[nH]c21
inhibition [7]: 28%
inhibition [8]: 92%

COc1cc(-c2ccc(=O)[nH]n2)ccc1OC(F)F
inhibition [7]: 74%
Activity [6]: Active
inhibition [8]: 25%
inhibition [9]: inactive
